# The entries come from a sample that favours hits as a whole.
# CHOP UPR activ: activators of apoptotic arm of unfolded protein response (CHOP); AID 449763; hit rate 0.34% among 330,000; CHO-CHOP luciferase reporter, UPR activation, luminescence; percent of tunicamycin response over DMSO baseline; activation, % at 10 µM;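 active means at 10 µM dose, activation of 40% or more, normalized to positive control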;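 further: 100% = tunicamycin at 10 µg/mL and 0% = DMSO alone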
#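 Dosing – one dose, 10 µM in 0.5% DMSO · System – CHO-CHOP cells, stable luciferase reporter of PERK-eIF2a-CHOP signalling · Input – 500 cells/well · Control set – tunicamycin 10 µg/mL final as positive, DMSO-only wells as negative · Timing – 6 h compound treatment, 37 °C · Measure – % activation vs tunicamycin · Technique – luminescence read with Steady-Glo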
# CHOP inh: CHOP inhibition in unfolded protein response; CHO-K1 CHOP-promoter luciferase, tunicamycin-induced, 15-18 h; inhibition, % at 10 µM; hit rate 3.8% among 220,000; AID 2732;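 active means compounds that reduced the stress-induced luciferase reporter signal by more than about 70% of percent inhibition, limit read from the data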;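 further: 0% = tunicamycin plus vehicle and 100% = wells without tunicamycin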
# Bfl-1 A1 inh: inhibitors of the anti-apoptotic protein A1, read as caspase activation; caspase activation, % (test concentration not listed); AID 2462; hit rate 0.066% among 330,000; MEF A1-2A-BIM cells, Caspase-Glo 3/7 luminescence, 3 h; percent of clofoctol response, vehicle zero;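 active means over half of replicate activation scores above 10%, or exactly half above 10 with the replicate mean above 10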
# UPR XBP1 act: adaptive UPR (XBP1) activation. CHO-XBP1 luciferase reporter, IRE1-XBP1 UPR activation, luminescence; percent of tunicamycin response, DMSO as zero. AID 463104. hit rate 0.33% among 330,000. activation, % at 20 µM;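 active means versus positive control, 20 µM dose yields 30% or more activation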;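 further: 100% = tunicamycin at 10 µg/mL and 0% = DMSO only wells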
#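 Material: CHO cell line with stable XBP1 luciferase reporter; buffer or medium: F12 medium containing 10% fetal bovine serum; compound: single point, 20 µM final compound, 1% DMSO; incubation: 6 h treatment, 37 °C; measured by: glow luminescence from Steady-Glo reagent; evaluation: activation, % of tunicamycin; control set: tunicamycin high, DMSO low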
# * hit, by the source's call; . = no result shown.
SMILES,CHOP UPR activ,CHOP inh,Bfl-1 A1 inh,UPR XBP1 act
Cc1ccc(S(=O)(=O)c2c(C)nn(C(C)(C)C)c2OC(=O)c2ccc(Br)o2)cc1,9,72*,-1,3
COc1ccc(NC(=O)c2ccccc2NS(=O)(=O)c2ccc(CNC(C)=O)cc2)c(OC)c1,2,.,-1,-4
CCOc1ccc(N=Nc2c(=O)[nH]n3c(=O)c4c([nH]c23)CCCC4)cc1,-1,87*,2,-3
CC12C(=O)N(c3ccccn3)C(=O)C1C1C=CC2C1 (stereo not drawn),-3,75*,0,-2
FC(F)(F)c1ccc(N2CCN(c3ncnc4c3nnn4Cc3ccccc3)CC2)nc1,2,91*,0,5
CCn1c(COC(=O)CNC(=O)c2ccccc2F)nc2cc(S(=O)(=O)N(C)C)ccc21,0,.,1,-3
O=[N+]([O-])c1ccc(CSc2ncnc3c2ncn3[C@@H]2O[C@H](CO)[C@H](O)C2O)cc1 (stereo partly drawn),.,2,.,.
CCOc1ccccc1NC(=O)c1nnn(CC(=O)Nc2cc(C)cc(C)c2)c1N,-2,.,0,-5
Cn1nc(-c2ccc(N3CCCCC3)c(NC(=O)c3ccco3)c2)c2ccccc2c1=O,4,88*,0,17
O=C(NCCCN1CCOCC1)C1CCN(S(=O)(=O)c2cccc(C(F)(F)F)c2)CC1,-1,.,0,-3
CCc1cc2c(N3CCN(c4ccccc4)CC3)ncnc2s1,-1,77*,0,3
CCOC(=O)Cc1ccc(NS(=O)(=O)c2ccc(SC)cc2)cc1,-2,51,1,-4
COc1ccc(/C=C2\SC(=O)N(CC(=O)NC3CCS(=O)(=O)C3)C2=O)cc1 (stereo not drawn),1,.,-1,-4
C/C(=N/Nc1ncc(Br)cn1)c1ccc([N+](=O)[O-])cc1,3,.,2,6
CCOC(=O)c1c(C)[nH]c(C)c1S(=O)(=O)N1CCCCC1,0,.,0,-1
O=C(CN1CCN(c2ccccc2)CC1)Nc1ccc(OCc2ccccc2)cc1,-3,86*,0,-1
Cc1ccccc1NCC(=O)N/N=C/c1ccc([N+](=O)[O-])cc1,-1,-13,-1,0
COc1cc(NC(=O)CN2C(=O)COc3ccc(S(=O)(=O)N4CCOCC4)cc32)cc(OC)c1,2,.,0,-1
COC(=O)c1c(NC(NC(=O)CC(C)C)C(Cl)(Cl)Cl)sc2c1CCC2 (stereo not drawn),1,91*,0,-2
Cc1ccc(S(N)(=O)=O)cc1NC(=O)c1ccc2c3c(cccc13)CC2,0,.,1,-1
Cc1cccc(NC(=S)NC2CCN(Cc3ccccc3)CC2)c1C,1,1,0,-4
Cc1cc2ccccc2n1CCNC(=O)Cc1cccc2ccccc12,-1,71*,0,-6
N#Cc1c(NC(=O)CSc2ncn[nH]2)sc2c1CCCCC2,-7,91*,-3,-5
CCOC(=O)C1=C(C)Nc2nc3ccccc3n2C1c1ccccc1 (stereo not drawn),3,78*,1,2
Cc1ccc(C(=O)/C=C/c2cn(CN3CCN(C)CC3)c3ccccc23)cc1,6,82*,2,3
SMILES,CHOP UPR activ,CHOP inh,Bfl-1 A1 inh,UPR XBP1 act
CCc1cc2c(SCC(=O)NC3CC3)ncnc2s1,-1,.,1,-2
CSc1ccccc1OCc1cc(C(=O)N2CCc3[nH]cnc3C2c2ccccn2)no1 (stereo not drawn),-1,.,1,-6
COC(CNS(=O)(=O)c1cc2c3c(c1)CCN3C(=O)CC2)OC,3,.,1,-4
C=CCNC(=S)Nc1ccccc1-c1nnc2n1CCCCC2,-2,.,0,-2
CCCN(CC(=O)Nc1cccc(Br)c1)CC(=O)Nc1ccc(F)c(F)c1F,-2,79*,0,-6
CC(C)Oc1ccc(C(=O)Nc2ccc(Cl)c(S(=O)(=O)Nc3ccc(Cl)cc3)c2)cc1,2,71*,-1,-1
CCC/C(O)=C1\C(=O)CC(C)(C)CC1=Nc1cccc([N+](=O)[O-])c1,1,.,0,1
O=C(N/N=C1\CCS(=O)(=O)c2ccc(F)cc21)c1ccc(O)cc1,0,-2,0,-1

# Screens: PubChem BioAssay, several laboratories
